Screens as filed in PubChem.
SIRT5 block – SIRT5 desuccinylase inhibitors, primary screen, biochemical, fluorescence imaging, single point, set 5 | AID 652115, 2013 | 1.1% of 330,000 active | inhibition, % at 15 µM | Purified SirT5, succinyl-peptide AMC, trypsin-coupled fluorescence | NAD-dependent protein deacylase sirtuin-5, mitochondrial (Homo sapiens), Q9NXA8; in the data active means inhibition above about 15%
Target sequence (Q9NXA8 whole entry, looked up): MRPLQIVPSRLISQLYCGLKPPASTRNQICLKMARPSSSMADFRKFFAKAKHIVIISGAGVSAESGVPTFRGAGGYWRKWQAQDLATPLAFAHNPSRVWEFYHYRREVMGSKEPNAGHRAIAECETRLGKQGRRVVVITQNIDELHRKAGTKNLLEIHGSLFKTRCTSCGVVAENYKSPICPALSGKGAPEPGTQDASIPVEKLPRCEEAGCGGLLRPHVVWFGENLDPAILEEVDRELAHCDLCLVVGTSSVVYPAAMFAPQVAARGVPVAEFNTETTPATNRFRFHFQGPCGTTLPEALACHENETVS
DENV2 CPE – inhibitors of DENV2 cytopathic effect, primary screen, cell-based, plate reader, single concentration; DENV2-infected cells, cytopathic effect rescue; CPE inhibition, % at 9.99 µM; 1.7% of 350,000 active; AID 651640, 2012; in the data active means CPE inhibition above about 20%, passing the limit was not always enough; tested in BHK-21 cells;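 further: 0% = median of neutral control wells and 100% = median of positive control wells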
ERAP1 inh – human ERAP1 aminopeptidase inhibitors, primary screen, biochemical, single point, plate reader; recombinant ERAP1, Leu-AMC fluorescence, 60 min; inhibition, % at 10.7 µM; 0.15% of 340,000 active; AID 652197, 2013;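 active means mean replicate inhibition of at least 30%, or all replicates individually reaching that 30% level; inactive means mean below 30% and not every replicate reaching it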;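 further: 0% = neutral control wells and 100% = L-leucinethiol positive control wells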
CAL PDZ FP-1 – CAL PDZ peptide-binding inhibitors, primary screen, biochemical, fluorescence polarization, Cer-tagged CAL PDZ, HTS; Golgi-associated PDZ and coiled-coil motif-containing protein (Homo sapiens), Q9HD26; purified CAL PDZ, TMR-peptide fluorescence polarization, 1 h; inhibition, % at 20 µM; 0.02% of 330,000 active; AID 504414, 2011;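 active means highest replicate inhibition of at least 40%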;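 further: plate controls were DMSO neutral control wells for no effect and unlabeled competitor peptide control wells for full effect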
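material = purified tagged CAL PDZ domain construct (CerCALP) | buffer or medium = sodium phosphate/NaCl buffer pH 7.4 with TCEP, IgG, Thesit | reagent = TMR-labelled reporter peptide T*-PRC34 bound in PDZ groove | incubation = 1 h room-temperature incubation prior to read | measured by = fluorescence polarization (mP) | evaluation = percent inhibition from loss of millipolarization | control set = unlabelled peptide and DMSO controls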
CAL PDZ FP-2 – untagged CAL PDZ binding inhibitors, primary screen, biochemical, fluorescence polarization, HTS | purified CAL PDZ, TMR-peptide fluorescence polarization, 1 h | inhibition, % at 24.9 µM | 0.92% of 300,000 active | Golgi-associated PDZ and coiled-coil motif-containing protein (Homo sapiens), Q9HD26;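 active means mean inhibition of at least 30% with at least half of replicates also reaching 30%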;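 further: 0% = DMSO neutral control and 100% = excess unlabeled competitor peptide PRC23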
S100A4 inh HTS – inhibitors of S100A4-myosin IIA peptide binding, primary screen, biochemical, fluorescence polarization, TAMRA-MyoIIA peptide | inhibition, % at 10.7 µM | 0.14% of 360,000 active;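 active means mean inhibition of at least 70% across replicates, with every replicate also reaching that level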
Target sequence (P26447 whole entry, looked up): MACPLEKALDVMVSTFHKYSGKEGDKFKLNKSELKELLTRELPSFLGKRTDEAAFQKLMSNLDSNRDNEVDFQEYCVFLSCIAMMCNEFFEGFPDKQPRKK
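assay system = human S100A4 monomer with TAMRA-labelled myosin IIA peptide | also added = labelled myosin peptide probe, 5 nM | incubation = 5 min between mix addition and reading | control set = DMSO and TFP controls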
* = called active by the depositor; ! = not active in a repeat. Shown are actives, neighbours in structure and some others; about 2.9% of the full set was active somewhere.

Results for CN(C=O)c1ccc(CSc2ccccc2)cc1 ?
SIRT5 block: 36*; DENV2 CPE: 9; ERAP1 inh: -1; CAL PDZ FP-1: 0; CAL PDZ FP-2: 1; S100A4 inh HTS: 0

What do the screens show for `COc1cc(/C=C(\C#N)C(=O)c2ccc(O)c(O)c2)cc(I)c1O`?
SIRT5 block: 20*; DENV2 CPE: 0; ERAP1 inh: 16; CAL PDZ FP-1: 0; CAL PDZ FP-2: -4; S100A4 inh HTS: -15

Results for O=C(C[C@H]1CC[C@@H](NC(=O)C2CCC2)[C@@H](CO)O1)NC1CCCCC1 ?
SIRT5 block: -2; DENV2 CPE: -1; ERAP1 inh: -1; S100A4 inh HTS: 1

Results for CC(=O)N1N=C(N)SC12CCCC2 ?
SIRT5 block: 20*; DENV2 CPE: 1; ERAP1 inh: -1; CAL PDZ FP-1: -1; CAL PDZ FP-2: -3; S100A4 inh HTS: 7

How did CC1=C(C(=O)N(C(C)C)C(C)C)CC(CC(=O)NCCCN(C)C)C(=O)N1CCC1=CCCCC1 (stereo unspecified) do in these assays?
SIRT5 block: 23*; DENV2 CPE: -6; ERAP1 inh: -8; S100A4 inh HTS: -1

What do the screens show for `CO[C@@H]1CN(C)C(=O)c2ccc(NC(=O)CC(F)(F)F)cc2OC[C@H](C)N(C(=O)C2CCOCC2)C[C@H]1C`?
SIRT5 block: 0; DENV2 CPE: -2; ERAP1 inh: -2; S100A4 inh HTS: -24

How did C[C@@H]1CN([C@@H](C)CO)C(=O)c2cccc(NC(=O)c3nc4ccccc4s3)c2O[C@@H]1CN(C)CC1CCCCC1 do in these assays?
SIRT5 block: 0; DENV2 CPE: 3; ERAP1 inh: 2; S100A4 inh HTS: -5

How did Cc1noc(C)c1NC(=O)Nc1ccc2c(c1)C(=O)N([C@H](C)CO)C[C@@H](C)[C@@H](CN(C)Cc1ccc(C(=O)O)cc1)O2 do in these assays?
SIRT5 block: -9; DENV2 CPE: 6; ERAP1 inh: 1; S100A4 inh HTS: -35

What do the screens show for `CC(C)NC(=O)Nc1ccc2c(c1)C(=O)N([C@H](C)CO)C[C@H](C)[C@@H](CN(C)C(=O)c1ccccc1)OCCCC[C@H](C)O2`?
SIRT5 block: 0; DENV2 CPE: 48*; ERAP1 inh: 0; S100A4 inh HTS: -23

How did COc1ccc(S(=O)(=O)Nc2ccc3c(c2)C(=O)N([C@@H](C)CO)C[C@H](C)[C@@H](CN(C)S(=O)(=O)c2ccc(OC)cc2)OCCCC[C@H](C)O3)cc1 do in these assays?
DENV2 CPE: 0

How did C[C@H](CO)N1C[C@H](C)[C@H](CN(C)Cc2ccc(Cl)c(Cl)c2)Oc2ccc(NC(=O)CCCCCC(=O)Nc3ccccc3N)cc2C1=O do in these assays?
SIRT5 block: 24*; DENV2 CPE: -3; ERAP1 inh: -1; S100A4 inh HTS: -6

What do the screens show for `Cc1noc(NS(=O)(=O)c2ccc(N3C(=O)c4ccccc4C3=O)cc2)c1C`?
CAL PDZ FP-1: -1; CAL PDZ FP-2: -13

How did COC(=O)c1ccc(OCc2nn[nH]n2)cc1 do in these assays?
SIRT5 block: 0; DENV2 CPE: 1; ERAP1 inh: 1; CAL PDZ FP-1: -2; CAL PDZ FP-2: 61*; S100A4 inh HTS: 0

What do the screens show for `O=C(C[C@@H]1C[C@@H]2c3cc(NC(=O)CC4CC4)ccc3O[C@@H]2[C@@H](CO)O1)NCc1ccccn1`?
SIRT5 block: -3; DENV2 CPE: 7; ERAP1 inh: 5; S100A4 inh HTS: 15

How did C=CC[C@@H](CC(=O)N[C@H](CO)Cc1ccccc1)C(=O)N[C@@H](COC(=O)[C@@H](CC=C)CC(=O)OC(C)(C)C)Cc1ccccc1 do in these assays?
SIRT5 block: 18*; DENV2 CPE: 0; ERAP1 inh: -3; CAL PDZ FP-1: 0; CAL PDZ FP-2: -2; S100A4 inh HTS: 21

What do the screens show for `O=C(COc1ccc(Cl)cc1Cl)Nc1ccc(CN2CCOCC2)cc1`?
SIRT5 block: 0; DENV2 CPE: -3; ERAP1 inh: 1; CAL PDZ FP-1: 0; CAL PDZ FP-2: 84*; S100A4 inh HTS: 6

What do the screens show for `O=S(=O)(c1ccccc1)N1CCCCN2[C@H](CO)[C@@H](c3ccc(C#Cc4ccccc4)cc3)[C@@H]2C1`?
SIRT5 block: -2; DENV2 CPE: 9; ERAP1 inh: 2; S100A4 inh HTS: -8

How did CCCNC(=O)[C@H]1[C@H](CO)[C@H]2Cn3c(cccc3=O)[C@H]2N1C(=O)C1CCC1 do in these assays?
SIRT5 block: 7; DENV2 CPE: 2; ERAP1 inh: 0; S100A4 inh HTS: 15

What do the screens show for `CN(C(=O)CC1C(=O)NCCN1Cc1ccccc1C(F)(F)F)C1CCOCC1` (stereo unspecified)?
SIRT5 block: 32*; DENV2 CPE: 7; ERAP1 inh: -3; CAL PDZ FP-1: 0; CAL PDZ FP-2: -3; S100A4 inh HTS: -6

How did O=C(Cc1ccccc1)N[C@H]1C=C[C@H](CC(=O)N2CCOCC2)O[C@@H]1CO do in these assays?
SIRT5 block: -1; DENV2 CPE: 2; ERAP1 inh: -4; S100A4 inh HTS: 10

Results for O=C(Nc1ccc2c(c1)[C@H]1C[C@@H](CC(=O)N3CCCCC3)O[C@H](CO)[C@H]1O2)c1ccc2c(c1)OCO2 ?
SIRT5 block: 2; DENV2 CPE: 0; ERAP1 inh: -1; S100A4 inh HTS: 4

Results for CO[C@H]1CN(C)C(=O)c2cc(NC(=O)C3CC3)ccc2OC[C@H](C)N(C(=O)c2ccncc2)C[C@@H]1C ?
SIRT5 block: 0; DENV2 CPE: 7; ERAP1 inh: 3; S100A4 inh HTS: -5

What do the screens show for `COc1cc(NC(=O)CSc2c3c(nc4ccccc24)CCC3)cc(OC)c1OC`?
SIRT5 block: 3; DENV2 CPE: 70*; ERAP1 inh: 1; CAL PDZ FP-1: -2; CAL PDZ FP-2: -3; S100A4 inh HTS: 2

Results for CCC(=O)N1CCC2(CC1)CN(Cc1cc(F)ccc1F)[C@@H](CO)c1[nH]c3cc(OC)ccc3c12 ?
SIRT5 block: 3; DENV2 CPE: -3; ERAP1 inh: -1; S100A4 inh HTS: 1

What do the screens show for `C[C@@H]1CN([C@@H](C)CO)C(=O)Cc2cc(NS(=O)(=O)c3cccs3)ccc2O[C@H]1CN(C)S(=O)(=O)c1ccccc1`?
SIRT5 block: 1; DENV2 CPE: 78*; ERAP1 inh: 0; S100A4 inh HTS: 6

How did COc1ccc(S(=O)(=O)N(C)C[C@@H]2Oc3ccc(NC(=O)Nc4ccccc4)cc3CC(=O)N([C@H](C)CO)C[C@H]2C)cc1 do in these assays?
SIRT5 block: 2; DENV2 CPE: 6; ERAP1 inh: 1; S100A4 inh HTS: -5
